Measured values reported in ChEMBL document CHEMBL1153726, “Synthesis and anticancer activity of sclerophytin-inspired hydroisobenzofurans” (Bioorg Med Chem Lett, 2009).

Key:
Assay type in all cases: functional
[1] = test system: SK-MEL-5; experiment: Growth inhibition of human SK-MEL-5 cells at 10 nM after 96 hrs by MTT assay; set-up: scale not given: the % may be the effect or the level left
[2] = test system: SNB-75; experiment: Growth inhibition of human SNB75 cells at 1 nM after 96 hrs by MTT assay; set-up: scale not given: the % may be the effect or the level left
[3] = test system: SNB-19; experiment: Growth inhibition of human SNB19 cells after 96 hrs by MTT assay; details: SNB-19, 96 h
How it was run: (§1)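 Tested in the NCI 60-cell-line panel in five-dose format; GI50 and LC50 values reported for each cell line.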

[4] = test system: HOP-92; experiment: Growth inhibition of human HOP92 cells at 10 uM after 96 hrs by MTT assay; set-up: scale not given: the % may be the effect or the level left
[5] = test system: DU-145; experiment: Growth inhibition of human DU145 cells at 1 nM after 96 hrs by MTT assay; set-up: scale not given: the % may be the effect or the level left
[6] = test system: NCI-H23; experiment: Growth inhibition of human NCI-H23 cells at 1 uM after 96 hrs by MTT assay; set-up: scale not given: the % may be the effect or the level left
[7] = test system: MDA-MB-231; experiment: Growth inhibition of human MDA-MB-231 cells after 96 hrs by MTT assay; details: MDA-MB-231, 96 h
How it was run: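 Run in the NCI 60 human tumour cell line panel as a five-dose assay. GI50 and LC50 were reported for each cell line.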

[8] = test system: SF-539; experiment: Growth inhibition of human SF539 cells at 1 uM after 96 hrs by MTT assay; set-up: scale not given: the % may be the effect or the level left
[9] = test system: HOP-92; experiment: Growth inhibition of human HOP92 cells at 10 nM after 96 hrs by MTT assay; set-up: scale not given: the % may be the effect or the level left
[10] = test system: NCI-H23; experiment: Growth inhibition of human NCI-H23 cells at 1 nM after 96 hrs by MTT assay; set-up: scale not given: the % may be the effect or the level left
[11] = test system: SK-OV-3; experiment: Growth inhibition of human SKOV3 cells after 96 hrs by MTT assay; details: SK-OV-3, 96 h; how it was run: as §1
[12] = test system: U-251; experiment: Growth inhibition of human U251 cells at 1 uM after 96 hrs by MTT assay; set-up: scale not given: the % may be the effect or the level left
[13] = test system: UO-31; experiment: Growth inhibition of human UO31 cells at 1 nM after 96 hrs by MTT assay; set-up: scale not given: the % may be the effect or the level left
[14] = test system: BT-549; experiment: Growth inhibition of human BT549 cells after 96 hrs by MTT assay; details: BT-549, 96 h
[15] = test system: CAKI-1; experiment: Growth inhibition of human Caki1 cells after 96 hrs by MTT assay; details: CAKI-1, 96 h
[16] = test system: CAKI-1; experiment: Growth inhibition of human Caki1 cells at 1 uM after 96 hrs by MTT assay; set-up: scale not given: the % may be the effect or the level left
[17] = test system: MDA-MB-468; experiment: Growth inhibition of human MDA-MB-468 cells at 100 nM after 96 hrs by MTT assay; set-up: scale not given: the % may be the effect or the level left
[18] = test system: MDA-MB-435; experiment: Growth inhibition of human MDA-MB-435 cells at 1 uM after 96 hrs by MTT assay; set-up: scale not given: the % may be the effect or the level left
[19] = test system: COLO 205; experiment: Growth inhibition of human COLO205 cells at 1 uM after 96 hrs by MTT assay; set-up: scale not given: the % may be the effect or the level left
[20] = test system: SK-MEL-5; experiment: Growth inhibition of human SK-MEL-5 cells after 96 hrs by MTT assay; details: SK-MEL-5, 96 h; how it was run: as §1
[21] = test system: SK-MEL-28; experiment: Growth inhibition of human SK-MEL-28 cells after 96 hrs by MTT assay; details: SK-MEL-28, 96 h; how it was run: as §1
[22] = test system: NCI/ADR-RES; experiment: Growth inhibition of human NCI/ADR-RES cells at 10 nM after 96 hrs by MTT assay; set-up: scale not given: the % may be the effect or the level left
[23] = test system: EKVX; experiment: Growth inhibition of human EKVX cells at 100 nM after 96 hrs by MTT assay; set-up: scale not given: the % may be the effect or the level left
[24] = test system: MDA-MB-231; experiment: Growth inhibition of human MDA-MB-231 cells at 10 uM after 96 hrs by MTT assay; set-up: scale not given: the % may be the effect or the level left
[25] = read-out: LC50 (the source's name)
[26] = read-out: Log10GI50 (converted)
[27] = read-out: Log10LC50 (converted)

C=C(C)[C@H]1CC=C(C)C2=CO[C@@H](c3ccccc3F)[C@@H]21
Activity [1]: 88%
Activity [2]: 85%
GI50 ([3]; read-out: GI50): 10.7 µM
CC50 [3, 25]: 47.4 µM
GI50 [3, 26]: 10.7 µM
CC50 [3, 27]: 47.9 µM
TGI ([3]; read-out: Log10TGI (converted)): 22.4 µM
TGI ([3]; read-out: TGI): 22.5 µM
Activity [4]: 66.62%
Activity [5]: 88%
Activity [6]: 34%
GI50 ([7]; read-out: GI50): 6.73 µM
CC50 [7, 25]: 55.9 µM
GI50 [7, 26]: 6.76 µM
CC50 [7, 27]: 56.2 µM
TGI ([7]; read-out: Log10TGI (converted)): 22.4 µM
TGI ([7]; read-out: TGI): 22.3 µM
Activity [8]: 43%
Activity [9]: 69%
Activity [10]: 98%
GI50 ([11]; read-out: GI50): 12.3 µM
CC50 [11, 25]: > 100 µM
GI50 [11, 26]: 12.3 µM
CC50 [11, 27]: > 100 µM
TGI ([11]; read-out: Log10TGI (converted)): 38.9 µM
TGI ([11]; read-out: TGI): 39.3 µM
Activity [12]: 18%
Activity [13]: 89%
GI50 ([14]; read-out: GI50): 1720 nM
CC50 [14, 25]: 34 µM
GI50 [14, 26]: 1700 nM
CC50 [14, 27]: 33.9 µM
TGI ([14]; read-out: Log10TGI (converted)): 8.32 µM
TGI ([14]; read-out: TGI): 8.37 µM
GI50 ([15]; read-out: GI50): 5.5 µM
CC50 [15, 25]: > 100 µM
GI50 [15, 26]: 5.5 µM
CC50 [15, 27]: > 100 µM
TGI ([15]; read-out: Log10TGI (converted)): 39.8 µM
TGI ([15]; read-out: TGI): 39.8 µM
Activity [16]: 37%
Activity [17]: 57%
Activity [18]: 4%
Activity [19]: 50%
GI50 ([20]; read-out: GI50): 2480 nM
CC50 [20, 25]: 38.6 µM
GI50 [20, 26]: 2510 nM
CC50 [20, 27]: 38.9 µM
TGI ([20]; read-out: Log10TGI (converted)): 14.8 µM
TGI ([20]; read-out: TGI): 14.9 µM
GI50 ([21]; read-out: GI50): 10.5 µM
CC50 [21, 25]: 47.1 µM
GI50 [21, 26]: 10.5 µM
CC50 [21, 27]: 46.8 µM
TGI ([21]; read-out: Log10TGI (converted)): 22.4 µM
TGI ([21]; read-out: TGI): 22.2 µM
Activity [22]: 97%
Activity [23]: 80%
Activity [24]: 101.47%
